# Experimental data of several laboratories.
# Lines come from different studies, so protocols differ.
# Target: Glycogen synthase kinase-3 alpha (GSK3A, Homo sapiens, UniProt P49840)
SMILES,test,setting,quantity,result
CC(C)(C)c1nc(-c2cccc(NS(=O)(=O)c3c(F)cccc3F)c2F)c(-c2ccnc(N)n2)s1,"enzyme activity, inhibitor, radiometric",1 µM,remaining activity,97%
O=C1Cc2c([nH]c3ccc([N+](=O)[O-])cc23)-c2ccccc2N1,cell-free assay,0.5 µM,remaining signal,0.971%
O=C(O)[C@@H]1[C@@H](Cn2nnc3ccccc3c2=O)CC[C@H]1C(=O)c1ccc(OCCC2CCOCC2)cc1,"cell-free assay, competition with immobilised ligand",1 µM,remaining binding,93%
Cc1ccc(NC(=O)c2ccc(CN3CCN(C)CC3)cc2)cc1Nc1nccc(-c2cccnc2)n1,"enzyme activity, inhibitor",0.5 µM,activity vs control,100%
Cc1cc(-n2nc(Cc3cc(F)cc(C(F)(F)F)c3)nc2C)ccc1C(N)=O,"cell-free assay, competition with immobilised ligand",1 µM,remaining binding,97%
CCN(CC)CCNC(=O)c1c(C)[nH]c(/C=C2\C(=O)Nc3ccc(F)cc32)c1C,"enzyme activity, inhibitor",10 µM,inhibition,36%
Cc1c(NC(=O)c2cc(C(N)=O)nc3cc(F)ccc23)c(C(F)(F)F)nn1Cc1ccc(C(C)(C)C)cc1,"cell-free assay, competition with immobilised ligand",1 µM,remaining binding,98%
CC(C)(O)[C@H]1CC[C@H](Nc2ccc3ncc(-c4cccc(C(F)(F)F)c4)n3n2)CC1,"enzyme activity, inhibitor",1 µM,remaining activity,90%
Cn1cnc(Br)c1C1=CN(c2ncnc3[nH]cnc23)CCS1,"enzyme activity, inhibitor, radiometric",2 µM,inhibition,84.1%
O=C(NCc1ncc(C(F)(F)F)cc1Cl)c1ccc2c(c1)C1(CCS(=O)(=O)CC1)[C@@H](C1CC1)N2S(=O)(=O)c1ccc(F)cc1,"cell-free assay, competition with immobilised ligand",1 µM,remaining binding,100%
O=C1NC(=O)c2cc(Nc3ccc(F)cc3)c(Nc3ccc(F)cc3)cc21,"cell-free assay, inhibitor",0.5 µM,remaining signal,88.2%
COc1cc(Cl)c(C(=O)N[C@@H](CN[C@H]2CC[C@@H](N)CC2)Cc2ccc(C#N)cc2)cc1-c1ccc(CN[C@H](C)c2ccc(C)cc2)o1,"enzyme activity, inhibitor",1 µM,remaining activity,106%
Cc1c[nH]c2nccc(Oc3c(F)cc(Nc4cc(Cl)nc(N)n4)cc3F)c12,"cell-free assay, competition with immobilised ligand",0.1 µM,remaining binding,95%
Cc1ccc(NC(=O)c2ccc(C)c(C(F)(F)F)c2)cc1C#Cc1nn(C2CCC(O)CC2)c2ncnc(N)c12 (stereo not shown),"cell-free assay, inhibitor",10 µM,remaining signal,79%
Nc1c(C(=O)NCc2ccc(C(=O)NCCCC3CCCCC3)cc2)cnn1-c1ccccc1,"cell-free assay, competition with immobilised ligand",0.1 µM,remaining binding,100%
O=C(Nc1cnn(-c2csc(C(=O)NC3COC3)c2)c1)Nc1c(F)cccc1Cl,"enzyme activity, inhibitor",5 µM,remaining activity,93.5%
CCCCNc1ncc2c(-c3ccc(F)cc3)nn(C[C@H]3CC[C@H](N)CC3)c2n1,"target engagement in cells, inhibitor, chemoproteomics",20 mM,inhibition,6%
Nc1nc(Nc2ccc(S(N)(=O)=O)cc2)sc1C(=O)c1ccccc1[N+](=O)[O-],"enzyme activity, inhibitor",0.1 µM,inhibition,73 to 75%
Cc1nc(Cc2cccc(C(F)(F)F)c2)sc1-c1ccc(C(N)=O)nc1,"cell-free assay, competition with immobilised ligand",1 µM,remaining binding,82%
N#CCCc1ccc2c(c1)-c1[nH]c3ccc([N+](=O)[O-])cc3c1CC(=O)N2,cell-free assay,0.5 µM,remaining signal,0.804%
Cc1cc(NC(=O)c2cccc3cc(-c4cccc5[nH]nc(N)c45)ccc23)ccc1F,"enzyme activity, inhibitor",0.1 µM,activity vs control,121%
COc1cc2ncnc(Nc3ccc(Oc4ccccc4)c(C)c3C)c2cc1OC,"enzyme activity, inhibitor",1 µM,inhibition,2%
C[C@@H]1CN(c2cc(-c3n[nH]c4ccc(OC5(C)CC5)cc34)ncn2)C[C@H](C)O1,"cell-free assay, competition with immobilised ligand",0.1 µM,remaining binding,100%
c1ccc(CNc2nc(N3CCOc4ccccc43)nc3c2CCCC3)cc1,"target engagement in cells, inhibitor, chemoproteomics",20 mM,inhibition,0%
CCN(CC)c1ccc(C2=NNC(=O)CC2C)cc1[N+](=O)[O-] (stereo not shown),"enzyme activity, inhibitor",10 µM,remaining activity,89%
CC/C(=N\NC(=O)NCc1cccc(O)c1)c1ccc(O)c(C)c1O,"enzyme activity, inhibitor",0.1 µM,inhibition,2.8%
Cc1ccc(Nc2nccc(N(C)c3ccc4c(C)n(C)nc4c3)n2)cc1S(N)(=O)=O,"enzyme activity, inhibitor",0.3 µM,inhibition,-12%
CCCOc1ccc(OC)c(F)c1C(=O)c1ccc(C(=O)N[C@@H]2CNC[C@H]2NC(=O)c2ccc3[nH]ncc3c2)cc1,"enzyme activity, inhibitor",10 µM,remaining activity,89%
